# Results pooled from the literature.
# Compare with care: the assays were run in different laboratories. pIC50: −log10 of the molar value.
# CDK4 with cyclin D3: Cyclin-dependent kinase 4, with cyclin D3 (CDK4, Homo sapiens, UniProt P11802)
# CHRM2: Muscarinic acetylcholine receptor M2 (CHRM2, Homo sapiens, UniProt P08172)
# SLC22A8: Organic anion transporter 3 (SLC22A8, Homo sapiens, UniProt Q8TCC7)
# AMY2: Pancreatic alpha-amylase (AMY2, Sus scrofa, UniProt P00690)
# CDK4 with cyclin D1: Cyclin-dependent kinase 4, with cyclin D1 (CDK4, Homo sapiens, UniProt P11802)
Compound,target,read-out,action,technique,cells,setting,pIC50
CNS(=O)(=O)c1ccc(Nc2ncc3cc(Cl)c(=O)n(C4CCCC4)c3n2)c(C)c1,CDK4 with cyclin D3,enzyme activity,inhibitor,radiometric,,,7.66
O=C(CCNC(=O)CNC(=O)CC(c1ccccc1)(c1ccccc1)c1ccccc1)NC[C@@H]1CCCN(Cc2ccc(F)nc2)C1,CHRM2,ligand displacement,,radioligand,,cell membranes,< 4.52
NC/C(=C\F)COc1cccc(Cn2c(=S)[nH]c(=O)c3[nH]cnc32)c1,"Voltage-dependent L-type calcium channel subunit alpha-1C (CACNA1C, Homo sapiens, UniProt Q13936)",ion current,inhibitor,,,,< 4.00
NC(=O)c1nnn(Cc2cc(Cl)c(C(=O)c3ccc(Cl)cc3)c(Cl)c2)c1N,CHRM2,cAMP,antagonist,,,,5.73
CC(C)NC(=O)COc1cccc(-c2nc(Nc3ccc4[nH]ncc4c3)c3ccccc3n2)c1,SLC22A8,transporter uptake,inhibitor,radiometric,HEK293,,< 6.00
O=c1c(O)c(-c2ccc(O)cc2)oc2cc(O)cc(O)c12,AMY2,enzyme activity,inhibitor,,,,4.98
O=C(CCNC(=O)CNC(=O)CC(c1ccccc1)(c1ccccc1)c1ccccc1)NC[C@H]1CCCN(Cc2ccc(F)cc2)C1,CHRM2,ligand displacement,,radioligand,,cell membranes,4.86
O=c1cc(-c2ccc(O)c(O)c2)oc2cc(O)cc(O)c12,AMY2,enzyme activity,inhibitor,,,,5.66
COc1ccc(-c2oc3cc(Nc4ncc5cc(C(=O)N(C)C)n(C6CCCC6)c5n4)ccc3c(=O)c2F)cc1,CDK4 with cyclin D1,enzyme activity,inhibitor,radiometric,,,5.97
Cc1cc(O)c(-c2ccc([C@@H](C)CN(C)C)cc2)c2c1[nH]c(=O)c1sccc12,"Cyclin-dependent kinase 19, with cyclin C (CDK19, Homo sapiens, UniProt Q9BWU1)",enzyme activity,inhibitor,,,,< 6.00
CNS(=O)(=O)c1ccc(Nc2ncc(C(F)(F)F)c(N3CCC(C)(O)CC3)n2)c(C)c1,CDK4 with cyclin D3,enzyme activity,inhibitor,radiometric,,,6.70
CN(C)C(=O)c1cc2cnc(Nc3ccc(-c4cccc5c(=O)cc(N6CCOCC6)oc45)cn3)nc2n1C1CCCC1,CDK4 with cyclin D1,enzyme activity,inhibitor,radiometric,,,6.34
CNS(=O)(=O)c1ccc(Nc2ncc(C(F)(F)F)c([C@H]3CC[C@](C)(O)CC3)n2)c(C)c1,CDK4 with cyclin D3,enzyme activity,inhibitor,radiometric,,,6.61
CN1CCN(c2cc(=O)c3ccc(Nc4ncc5cc(C(=O)N(C)C)n(C6CCCC6)c5n4)cc3o2)CC1,CDK4 with cyclin D1,enzyme activity,inhibitor,radiometric,,,8.10
CNS(=O)(=O)c1ccc(Nc2ncc(C(F)(F)F)c(N3CCC[C@](C)(O)C3)n2)c(C)c1,CDK4 with cyclin D3,enzyme activity,inhibitor,radiometric,,,6.08
CN(C)C(=O)c1cc2cnc(Nc3ccc(-c4cccc5c(=O)cc(N6CCNCC6)oc45)cc3)nc2n1C1CCCC1,CDK4 with cyclin D1,enzyme activity,inhibitor,radiometric,,,6.54
O=c1c(O)c(-c2ccc(O)cc2)oc2c(Br)c(O)c(Br)c(O)c12,AMY2,enzyme activity,inhibitor,,,,5.43
CN(C)C(=O)c1cc2cnc(Nc3cncc(-c4cccc5c(=O)cc(N6CCOCC6)oc45)c3)nc2n1C1CCCC1,CDK4 with cyclin D1,enzyme activity,inhibitor,radiometric,,,7.27
C[C@H]1CN(C(=O)CC#N)[C@]12CCN(c1ncnc3[nH]ccc13)C2,SLC22A8,transporter uptake,inhibitor,,,,5.20
